Here are results for 2 molecules from ChEMBL document CHEMBL2163282, “Discovery and characterization of AZD9272 and AZD6538-Two novel mGluR5 negative allosteric modulators selected for clinical development” (Bioorg Med Chem Lett, 2012).

The target of data set [1] is Metabotropic glutamate receptor 5 (Rattus norvegicus) (UniProt P31424). Put plainly: (§1) Negative allosteric modulation of rat recombinant mGluR5 expressed in HEK293 cells expressing GLAST assessed as inhibition of DHPG-induced intracellular Ca2+ level after 30 mins by FLIPR assay. The data set is classed as functional, cell-based. In short, it runs like this: (§2)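 Human or rat mGluR5 expressed recombinantly in HEK293 cells that constitutively express the glutamate/aspartate transporter (mGluR5-GHEK). Intracellular Ca2+ rise evoked by DHPG was read on FLIPR. Potency was taken from test-compound inhibition of that response. Mean of 3 separate experiments.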

In data set [2] the target is T1, Metabotropic glutamate receptor 5 (Rattus norvegicus, UniProt P31424). Described as §1. The class given is functional, cell-based. Summed up: as §2
The target of data set [3] is T2, Metabotropic glutamate receptor 5 (Homo sapiens, UniProt P41594). Nature of the data set: Binding affinity to human mGluR5 expressed in HEK293 cell membranes expressing GLAST assessed as per mg of protein after 1 hr by scintillation counter. The note with it: tested as the 3H-labelled form.
Target sequence in this assay (P41594 21-1212 limits assumed): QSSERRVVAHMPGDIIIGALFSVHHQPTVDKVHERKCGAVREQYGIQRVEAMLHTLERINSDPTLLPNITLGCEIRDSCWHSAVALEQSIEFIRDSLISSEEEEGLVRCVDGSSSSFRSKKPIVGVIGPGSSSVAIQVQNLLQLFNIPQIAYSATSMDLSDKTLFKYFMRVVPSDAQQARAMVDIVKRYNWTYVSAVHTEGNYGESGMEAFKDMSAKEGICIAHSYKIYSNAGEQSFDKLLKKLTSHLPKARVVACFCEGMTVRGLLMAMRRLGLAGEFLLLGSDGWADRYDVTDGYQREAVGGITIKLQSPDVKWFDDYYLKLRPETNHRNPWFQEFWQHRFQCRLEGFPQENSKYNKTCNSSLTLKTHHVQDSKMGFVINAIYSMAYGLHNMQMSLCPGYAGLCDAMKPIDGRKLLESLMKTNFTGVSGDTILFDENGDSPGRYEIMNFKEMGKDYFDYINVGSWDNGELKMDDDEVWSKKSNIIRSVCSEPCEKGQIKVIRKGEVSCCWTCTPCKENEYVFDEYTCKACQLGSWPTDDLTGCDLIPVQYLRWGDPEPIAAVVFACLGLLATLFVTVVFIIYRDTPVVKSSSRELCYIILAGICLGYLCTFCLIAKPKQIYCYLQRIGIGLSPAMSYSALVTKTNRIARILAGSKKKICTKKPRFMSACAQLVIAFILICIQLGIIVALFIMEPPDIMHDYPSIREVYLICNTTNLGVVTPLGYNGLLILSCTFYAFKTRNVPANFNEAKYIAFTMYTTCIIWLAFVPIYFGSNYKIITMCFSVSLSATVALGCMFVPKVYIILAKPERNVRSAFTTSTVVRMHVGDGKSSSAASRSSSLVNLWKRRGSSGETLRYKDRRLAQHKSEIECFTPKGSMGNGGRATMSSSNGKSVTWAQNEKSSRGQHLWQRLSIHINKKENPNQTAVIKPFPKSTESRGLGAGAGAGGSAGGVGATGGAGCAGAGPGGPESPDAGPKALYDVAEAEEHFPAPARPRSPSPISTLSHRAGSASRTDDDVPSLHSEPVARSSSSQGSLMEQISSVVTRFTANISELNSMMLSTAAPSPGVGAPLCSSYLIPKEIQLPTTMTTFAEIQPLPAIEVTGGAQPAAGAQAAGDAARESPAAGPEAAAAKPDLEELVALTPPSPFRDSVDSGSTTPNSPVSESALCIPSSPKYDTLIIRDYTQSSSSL
In data set [4] the target is T2, Metabotropic glutamate receptor 5. Nature of the data set: Binding affinity to human mGluR5 expressed in HEK293 cell membranes expressing GLAST assessed as per mg of protein after 1 hr by scintillation counter in absence of MPEP. The note with it: tested as the 3H-labelled form. Summed up:
(§3)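 [3H]AZD9272 equilibrium saturation binding on membranes from human mGluR5-GHEK cells (HEK293 stably expressing glutamate/aspartate transporter), run without MPEP or with 10 or 20 nM MPEP; filtration termination; Kd and Bmax (pmol/mg protein) derived per assay, three separate assays.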
Target sequence in this assay (P41594 21-1212 limits assumed): as above

For data set [5] the target is unchanged. Nature of the data set: Binding affinity to human mGluR5 expressed in HEK293 cell membranes expressing GLAST assessed as per mg of protein after 1 hr by scintillation counter in presence of 10 nM MPEP. To be noted: tested as the 3H-labelled form. Summed up:
as §3
Target sequence in this assay (P41594 21-1212 limits assumed): as above

Data set [6] in a line: AUC in Sprague-Dawley rat at 3 umol/kg, po. The note with it: plasma. The data set is classed as ADME, organism-based. In short, it runs like this: (§4)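 Male rats (n = 3) received a single oral dose of 3 µmol/kg. Vehicle was Polyvidon K30 1.7 mg/ml, sodium lauryl sulphate 0.34 mg/ml and glycerin 25.0 mg/ml in water. Plasma levels were measured by liquid–liquid extraction and reversed-phase LC-MS/MS (APCI or ESI).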

The target of data set [7] is Metabotropic glutamate receptor 5 (Rattus norvegicus) (UniProt P31424). Put plainly: Binding affinity to mGluR5 in Sprague-Dawley rat striatum assessed per mg of protein after 60 mins by autoradiographic analysis. To be noted: tested as the 3H-labelled form.
For data set [8], the target named is Metabotropic glutamate receptor 3 (Homo sapiens) (UniProt Q14832). Nature of the data set: Positive allosteric modulation of mGluR3 assessed as effect on intracellular Ca2+ level up to 30 uM by cell based FLIPR assay. The class given is functional. In short, it runs like this: (§5)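 Each of the seven other mGluR subtypes was tested at concentrations up to 30 µM. Agonist, antagonist and positive allosteric modulator modes were each assessed. Read-out was the change in intracellular Ca2+ on FLIPR.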

In data set [9] the target is Metabotropic glutamate receptor 4 (Homo sapiens) (UniProt Q14833). Nature of the data set: Antagonist activity at mGluR4 assessed as effect on intracellular Ca2+ level up to 30 uM by cell based FLIPR assay. The data set is classed as functional. Summed up: as §5
The target in data set [10] is Metabotropic glutamate receptor 3 (Homo sapiens) (UniProt Q14832). Put plainly: Antagonist activity at mGluR3 assessed as effect on intracellular Ca2+ level up to 30 uM by cell based FLIPR assay. The class given is functional. In short, it runs like this:
as §5

Data set [11] has as its target Metabotropic glutamate receptor 6 (Homo sapiens) (UniProt O15303). Put plainly: Agonist activity at mGluR6 assessed as effect on intracellular Ca2+ level up to 30 uM by cell based FLIPR assay. The class given is functional. In short, it runs like this: as §5
Data set [12] concerns the target Metabotropic glutamate receptor 2 (Homo sapiens) (UniProt Q14416). Put plainly: Agonist activity at mGluR2 assessed as effect on intracellular Ca2+ level up to 30 uM by cell based FLIPR assay. The data set is classed as functional. Summed up: as §5
For data set [13], the target named is T2, Metabotropic glutamate receptor 5. Nature of the data set: Binding affinity to human mGluR5 expressed in HEK293 cell membranes expressing GLAST assessed as per mg of protein after 1 hr by scintillation counter in presence of 20 nM MPEP. The note with it: tested as the 3H-labelled form. In short, it runs like this: as §3
Target sequence in this assay (P41594 21-1212 limits assumed): as above
The target of data set [14] is Metabotropic glutamate receptor 5 (Rattus norvegicus) (UniProt P31424). Nature of the data set: Negative allosteric modulation of rat recombinant mGluR5 expressed in HEK293 cells expressing GLAST assessed as inhibition of ATP-induced intracellular Ca2+ level at 10 uM after 30 mins by FLIPR assay. The data set is classed as functional, cell-based. In short, it runs like this: (§6)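 FLIPR intracellular Ca2+ readout in background GHEK cells (HEK293 with glutamate/aspartate transporter, lacking mGluR5), stimulated with 10 µM ATP; test compound at 10 µM to check off-target inhibition.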

Data set [15] deals with T2, Metabotropic glutamate receptor 5. Put plainly: Negative allosteric modulation of human recombinant mGluR5 expressed in HEK293 cells expressing GLAST assessed as inhibition of ATP-induced intracellular Ca2+ level at 10 uM after 30 mins by FLIPR assay. The class given is functional, cell-based. In short, it runs like this:
as §6
Target sequence in this assay (P41594 21-1212 limits assumed): as above

For data set [16] the target is unchanged. The note with it: HEK293, tested as the 3H-labelled form.
Target sequence in this assay (P41594 21-1212 limits assumed): as above
Data set [17] has the same target. To be noted: HEK293, tested as the 3H-labelled form. The source holds these as a separate data set.
For data set [18] the target is unchanged. Put plainly: Displacement of [3H]MPEP from human mGluR5 expressed in HEK293 cell membranes expressing GLAST after 1 hr by scintillation counter.
Data set [19] shares this target. Nature of the data set: Displacement of [3H]AZD9272 from human mGluR5 expressed in HEK293 cell membranes expressing GLAST after 1 hr by scintillation counter.
Data set [20] deals with T1, Metabotropic glutamate receptor 5. Put plainly: Displacement of [3H]AZD9272 from mGluR5 in Sprague-Dawley rat striatum by autoradiographic analysis. In short, it runs like this:
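Sections were cut from rat striatum (plates 13–16, 2 rats). They were incubated with 3 nM [3H]AZD9272 plus increasing concentrations of competitor. Nonspecific binding was defined with 10 µM MPEP. Bound label was read by autoradiography (mean, SD, n = 2).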
In general terms: In a radioligand displacement assay an active substance lowers the binding of a labelled ligand.

The nature of data set [21]: AUC (0 to 8 hrs) in Sprague-Dawley rat at 3 umol/kg, po. The class given is ADME, organism-based. Further details: time < 8 hr, dose 3 umol/kg, route oral. To be noted: plasma. Summed up:
as §4

pIC50, pKi: −log10 of the molar value. Active and inactive are the calls of the source. The rule behind the calls is not given here.

What is called inhibition is the change of the read-out against control, counted positive when it falls. Usually pIC50 stands for the IC50 on a negative log10 scale, so that one unit is a factor of ten. The term AUC denotes concentration integrated over time. One may read the pKi as the Ki on a negative log10 scale, so that one unit is a factor of ten. A low value points to a large Ki. One may read the AUC(0-t) as the area under the concentration-time curve up to a stated or last time point.

Metabotropic glutamate receptor 5 (Rattus norvegicus), sequence (P31424 21-1203 limits assumed): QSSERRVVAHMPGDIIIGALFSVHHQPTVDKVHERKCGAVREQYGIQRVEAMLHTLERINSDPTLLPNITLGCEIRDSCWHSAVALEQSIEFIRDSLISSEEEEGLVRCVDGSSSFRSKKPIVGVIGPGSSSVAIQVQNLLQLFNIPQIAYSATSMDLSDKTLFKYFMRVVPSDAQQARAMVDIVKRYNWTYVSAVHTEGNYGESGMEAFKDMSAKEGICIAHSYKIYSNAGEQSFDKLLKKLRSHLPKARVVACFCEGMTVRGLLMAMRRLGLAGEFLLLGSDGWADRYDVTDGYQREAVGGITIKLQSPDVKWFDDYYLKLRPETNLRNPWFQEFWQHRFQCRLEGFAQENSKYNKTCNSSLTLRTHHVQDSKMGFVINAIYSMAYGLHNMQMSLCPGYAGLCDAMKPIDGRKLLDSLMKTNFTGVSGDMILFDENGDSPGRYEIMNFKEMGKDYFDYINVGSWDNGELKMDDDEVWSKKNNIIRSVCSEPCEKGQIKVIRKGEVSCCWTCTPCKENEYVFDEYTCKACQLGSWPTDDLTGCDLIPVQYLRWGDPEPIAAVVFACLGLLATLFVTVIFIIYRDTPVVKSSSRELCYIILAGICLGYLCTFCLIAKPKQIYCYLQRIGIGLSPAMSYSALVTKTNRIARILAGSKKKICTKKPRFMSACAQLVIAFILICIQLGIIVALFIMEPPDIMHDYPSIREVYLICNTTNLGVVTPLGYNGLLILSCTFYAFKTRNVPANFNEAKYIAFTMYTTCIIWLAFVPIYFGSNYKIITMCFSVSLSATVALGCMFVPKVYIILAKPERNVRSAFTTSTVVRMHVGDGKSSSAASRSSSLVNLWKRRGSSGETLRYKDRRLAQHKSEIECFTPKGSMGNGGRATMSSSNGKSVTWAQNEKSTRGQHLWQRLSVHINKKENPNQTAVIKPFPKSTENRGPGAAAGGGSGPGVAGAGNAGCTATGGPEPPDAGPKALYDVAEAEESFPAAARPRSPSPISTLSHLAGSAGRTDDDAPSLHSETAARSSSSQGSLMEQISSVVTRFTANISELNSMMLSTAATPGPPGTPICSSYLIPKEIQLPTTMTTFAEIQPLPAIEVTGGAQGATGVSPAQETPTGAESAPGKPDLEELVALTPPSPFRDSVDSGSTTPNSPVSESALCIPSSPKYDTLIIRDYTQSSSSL
Metabotropic glutamate receptor 3 (Homo sapiens), sequence (Q14832 23-879 limits assumed): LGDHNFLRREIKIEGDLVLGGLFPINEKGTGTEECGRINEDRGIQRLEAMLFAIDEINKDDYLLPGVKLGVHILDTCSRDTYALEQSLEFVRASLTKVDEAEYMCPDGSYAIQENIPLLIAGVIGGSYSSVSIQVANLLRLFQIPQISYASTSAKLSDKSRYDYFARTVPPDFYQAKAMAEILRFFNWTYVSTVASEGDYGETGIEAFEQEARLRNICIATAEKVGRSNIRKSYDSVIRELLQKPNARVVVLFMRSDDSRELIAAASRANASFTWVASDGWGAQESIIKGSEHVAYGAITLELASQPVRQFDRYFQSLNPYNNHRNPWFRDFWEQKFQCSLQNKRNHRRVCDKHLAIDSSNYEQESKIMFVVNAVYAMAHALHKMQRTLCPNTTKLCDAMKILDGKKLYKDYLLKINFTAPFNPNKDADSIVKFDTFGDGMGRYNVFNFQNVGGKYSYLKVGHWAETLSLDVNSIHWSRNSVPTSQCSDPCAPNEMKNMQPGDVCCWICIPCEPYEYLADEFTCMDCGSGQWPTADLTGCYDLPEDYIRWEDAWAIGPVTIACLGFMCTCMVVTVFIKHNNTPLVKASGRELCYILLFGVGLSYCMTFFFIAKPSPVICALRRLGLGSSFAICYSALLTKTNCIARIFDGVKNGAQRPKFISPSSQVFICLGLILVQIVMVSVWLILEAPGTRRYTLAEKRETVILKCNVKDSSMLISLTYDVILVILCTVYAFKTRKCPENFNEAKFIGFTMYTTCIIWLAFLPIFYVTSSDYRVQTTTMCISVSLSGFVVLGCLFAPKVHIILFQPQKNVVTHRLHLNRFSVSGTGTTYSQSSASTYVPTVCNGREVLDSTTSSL
T1 sequence (P31424 whole entry): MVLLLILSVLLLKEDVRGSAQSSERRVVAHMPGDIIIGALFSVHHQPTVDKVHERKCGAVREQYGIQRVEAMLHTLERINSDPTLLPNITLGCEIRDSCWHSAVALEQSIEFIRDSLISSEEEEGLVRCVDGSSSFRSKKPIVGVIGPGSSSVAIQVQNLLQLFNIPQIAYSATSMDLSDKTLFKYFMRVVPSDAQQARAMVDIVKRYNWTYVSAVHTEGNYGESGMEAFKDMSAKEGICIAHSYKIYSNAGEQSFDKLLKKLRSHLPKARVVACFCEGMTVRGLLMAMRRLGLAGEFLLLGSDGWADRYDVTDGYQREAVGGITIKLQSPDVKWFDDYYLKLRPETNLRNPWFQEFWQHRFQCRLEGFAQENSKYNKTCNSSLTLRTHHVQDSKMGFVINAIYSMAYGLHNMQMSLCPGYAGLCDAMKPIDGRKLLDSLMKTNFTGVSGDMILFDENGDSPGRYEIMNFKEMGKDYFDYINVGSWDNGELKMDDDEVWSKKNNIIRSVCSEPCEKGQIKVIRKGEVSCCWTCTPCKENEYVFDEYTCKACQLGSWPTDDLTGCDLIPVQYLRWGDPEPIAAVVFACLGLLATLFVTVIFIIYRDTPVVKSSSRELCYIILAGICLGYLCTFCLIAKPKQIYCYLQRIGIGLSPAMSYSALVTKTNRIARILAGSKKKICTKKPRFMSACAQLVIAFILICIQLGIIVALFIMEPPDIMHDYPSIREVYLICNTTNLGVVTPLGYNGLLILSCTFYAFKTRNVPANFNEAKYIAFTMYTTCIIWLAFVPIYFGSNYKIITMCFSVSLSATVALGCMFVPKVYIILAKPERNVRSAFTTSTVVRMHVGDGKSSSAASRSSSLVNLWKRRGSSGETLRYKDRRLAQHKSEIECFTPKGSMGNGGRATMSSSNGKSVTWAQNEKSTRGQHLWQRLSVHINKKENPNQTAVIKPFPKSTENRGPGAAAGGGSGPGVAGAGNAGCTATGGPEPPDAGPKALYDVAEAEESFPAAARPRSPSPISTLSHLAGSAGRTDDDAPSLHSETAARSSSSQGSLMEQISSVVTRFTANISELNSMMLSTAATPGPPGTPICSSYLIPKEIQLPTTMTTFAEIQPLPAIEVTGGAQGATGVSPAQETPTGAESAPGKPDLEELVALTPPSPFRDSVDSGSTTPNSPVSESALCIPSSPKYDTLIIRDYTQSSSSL

Regarding `N#Cc1cc(F)cc(-c2nc(-c3ccc(F)cn3)no2)c1`, the results for the inhibition entry in [1], in data set [9] and in data set [10] were “Dose-dependent effect”, less than 50% and less than 50%, respectively. Also, the pIC50 in data set [2] is 8.59. Further, the Bmax was determined as 4.4 pmol in [3]; 5.3 pmol in data set [4]; 5.1 pmol in data set [5]; 1550 fmol/mg in [7]; 5 pmol in [13]. In addition, the AUC in [6] amounted to 5.4 µM·h. For the same molecule, the Activity in data set [8], in data set [11] and in [12] was less than 50% in each case. Also, the inhibition result in data set [14] and in [15] was “inactive” throughout. Besides, the T1/2 in [16] amounted to 3.45 min; in data set [17], 7.85 min.

Turning to `N#Cc1ccc(-c2noc(-c3cc(F)cc(C#N)c3)n2)nc1`, the inhibition entry in [1] is “Dose-dependent effect”; in [9], less than 50%; in [10], less than 50%. Moreover, the results for the pIC50 in data set [2] and in [20] were 8.49 and 7.84, respectively. For the same molecule, the values for the pKi in data set [18] and in data set [19] were 7.55 and 7.75, respectively. The molecule further registered an AUC(0-t) at 8 h in [21] of 3.6 µM·h. Moreover, the Activity in [8], in data set [11] and in [12] was less than 50% each time. In addition, the inhibition result in data set [14] and in [15] was “inactive” each time.
